Active and inactive are the calls of the source. The rule behind the calls is not given here.
Legend:
Type in all cases: functional, cell-based
[1] = test system: PBMC; test: Induction of apoptosis in human activated PBMC assessed as necrosis at 14 uM by annexinV/propidium iodide staining-based flow cytometric analysis
Summary of the method: (§1)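 Donor PBMC (10^5) were activated with anti-CD3/CD28 mAbs for 72 h with test agent, medium or controls (camptothecin 30 μg/mL; Triton X-100 0.5%). Readouts were subG1 DNA content by flow cytometry, and annexin V-FITC then propidium iodide staining by flow cytometry. Gates: viable annexin−/PI−; apoptotic annexin+/PI− or +/+; necrotic annexin−/PI+. Three independent experiments, mean ± SEM.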

[2] = test system: PBMC; test: Antiproliferative activity against activated human PBMC assessed as decrease in cell division after 72 hrs by flow cytometric analysis
Summary of the method: (§2)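 PBMC from healthy adult donors, isolated on a density gradient and cultured in RPMI 1640 with 10% heat-inactivated FCS at 37 °C and 5% CO2. 10^5 cells were stimulated with anti-CD3 (OKT3) and anti-CD28 mAbs for 72 h with test agent or medium. Cells were labelled with CFSE (5 μM, 10 min, 37 °C) and cell division was read by flow cytometry. Three or four independent experiments, mean ± SEM.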

[3] = test system: PBMC; test: Induction of apoptosis in human activated PBMC at 1.8 to 14 uM by annexinV/propidium iodide staining-based flow cytometric analysis; summary of the method: as §1
[4] = test system: PBMC; test: Antiproliferative activity against activated human PBMC assessed as decrease in cell division at 30 ug/ml after 72 hrs by flow cytometric analysis; summary of the method: as §2
[5] = test system: PBMC; test: Induction of apoptosis in human activated PBMC at 30 ug/ml by annexinV/propidium iodide staining-based flow cytometric analysis; summary of the method: as §1
[6] = test system: PBMC; test: Induction of apoptosis in human activated PBMC assessed as necrosis at 30 ug/ml by annexinV/propidium iodide staining-based flow cytometric analysis; summary of the method: as §1
[7] = test system: PBMC; test: Antiproliferative activity against activated human PBMC assessed as decrease in cell division at 1.6 uM after 72 hrs by flow cytometric analysis; summary of the method: as §2
[8] = test system: PBMC; test: Induction of apoptosis in human activated PBMC assessed as internucleosomal DNA fragmentation at 1.6 uM by annexinV/propidium iodide staining-based flow cytometric analysis; summary of the method: as §1
[9] = test system: PBMC; test: Induction of apoptosis in human activated PBMC assessed as necrotic cells at 1.6 uM by annexinV/propidium iodide staining-based flow cytometric analysis; summary of the method: as §1

For `CC(C)C[C@@H]1NC(=O)CNC(=O)[C@H](CC(N)=O)NC(=O)[C@H](CCCNC(=N)N)NC(=O)[C@H]([C@@H](C)O)NC(=O)[C@H](CS)NC(=O)[C@H](C(C)C)NC(=O)[C@@H]2CCCN2C(=O)[C@H](CCC(=O)O)NC(=O)[C@H](CO)NC(=O)[C@H](CS)NC(=O)[C@H]([C@@H](C)O)NC(=O)[C@H](CS)NC(=O)CNC(=O)[C@@H]2CCCN2C(=O)[C@H]([C@@H](C)O)NC(=O)[C@H](CC(N)=O)NC(=O)[C@H](CS)NC(=O)[C@H]([C@@H](C)O)NC(=O)CNC(=O)CNC(=O)[C@H](C(C)C)NC(=O)[C@H](CS)NC(=O)[C@H]([C@@H](C)O)NC(=O)[C@H](CCC(=O)O)NC(=O)CNC(=O)[C@H](CS)NC(=O)[C@H](C(C)C)NC(=O)[C@@H]2CCCN2C1=O`, the Activity [1] was “inactive”, the Activity [2] was “Dose-dependent effect” and the Activity [3] was “inactive”.
For `CC[C@@]1(O)C(=O)OCc2c1cc1n(c2=O)Cc2cc3ccccc3nc2-1`, the Activity [4] was “Active”, the Activity [5] was “Active” and the Activity [6] was “Active”.
In the case of `CC(C)C[C@@H]1NC(=O)CNC(=O)[C@H](CC(N)=O)NC(=O)[C@H](CCCNC(=N)N)NC(=O)[C@H]([C@@H](C)O)NC(=O)[C@@H]2CSSC[C@@H]3NC(=O)[C@H]([C@@H](C)O)NC(=O)CNC(=O)CNC(=O)[C@H](C(C)C)NC(=O)[C@@H]4CSSC[C@H](NC(=O)[C@H]([C@@H](C)O)NC(=O)[C@H](CSSC[C@H](NC(=O)[C@H](C(C)C)NC(=O)[C@@H]5CCCN5C1=O)C(=O)NCC(=O)N[C@@H](CCC(=O)O)C(=O)N[C@@H]([C@@H](C)O)C(=O)N4)NC(=O)CNC(=O)[C@@H]1CCCN1C(=O)[C@H]([C@@H](C)O)NC(=O)[C@H](CC(N)=O)NC3=O)C(=O)N[C@@H](CO)C(=O)N[C@@H](Cc1c[nH]c3ccccc13)C(=O)N1CCC[C@H]1C(=O)N[C@@H](C(C)C)C(=O)N2` [KALATA B1], the IC50 [2] is reported as 3.9 µM.
With `CC[C@H](C)[C@H](NC(=O)CN)C(=O)NCC(=O)N[C@@H](C)C(=O)N[C@H](C(=O)N[C@@H](CC(C)C)C(=O)N[C@@H](CCCCN)C(=O)N[C@H](C(=O)N[C@@H](CC(C)C)C(=O)N[C@H](C(=O)N[C@H](C(=O)NCC(=O)N[C@@H](CC(C)C)C(=O)N1CCC[C@H]1C(=O)N[C@@H](C)C(=O)N[C@@H](CC(C)C)C(=O)N[C@H](C(=O)N[C@@H](CO)C(=O)N[C@@H](Cc1c[nH]c2ccccc12)C(=O)N[C@H](C(=O)N[C@@H](CCCCN)C(=O)N[C@@H](CCCNC(=N)N)C(=O)N[C@@H](CCCCN)C(=O)N[C@@H](CCCNC(=N)N)C(=O)N[C@@H](CCC(N)=O)C(=O)N[C@@H](CCC(N)=O)C(N)=O)[C@@H](C)CC)[C@@H](C)CC)[C@@H](C)O)[C@@H](C)O)C(C)C)C(C)C` the Activity [7] was “Active”, the Activity [8] was “Active” and the Activity [9] was “Active”.

Reference: ChEMBL document CHEMBL2010783, “Do plant cyclotides have potential as immunosuppressant peptides?” (J Nat Prod, 2012)
